Reference: ChEMBL document CHEMBL3779767, “Identification of potent and selective MTH1 inhibitors” (Bioorg Med Chem Lett, 2016)
Activity calls are given as the source filed them.

Columns and labels:
[1] = molecular target: Mitogen-activated protein kinase kinase kinase 4 (Homo sapiens) (UniProt Q9Y6R4); assay: Inhibition of partial length human MAP3K4 expressed in bacterial system at 1 uM
Method in brief: (§1)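 Single-point screen within a 97-kinase profiling panel, with the test compound at 1 µM.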

[2] = molecular target: Serine/threonine-protein kinase pim-2 (Homo sapiens) (UniProt Q9P1W9); assay: Inhibition of partial length human PIM2 expressed in bacterial system at 1 uM
Method in brief: (§2)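 Single-concentration screen across a panel of 97 kinases, with the test compound at 1 uM.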

[3] = molecular target: Mitogen-activated protein kinase 9 (Homo sapiens) (UniProt P45984); assay: Inhibition of partial length human JNK2 expressed in mammalian system at 1 uM; method in brief: as §1
[4] = molecular target: Ribosomal protein S6 kinase alpha-2 (Homo sapiens) (UniProt Q15349); assay: Inhibition of N-terminal partial length human RSK2 kinase domain 1 expressed in mammalian system at 1 uM; method in brief: as §1
[5] = molecular target: Cyclin-dependent kinase 2 (Homo sapiens) (UniProt P24941); assay: Inhibition of partial length human CDK2 expressed in bacterial system at 1 uM; method in brief: as §1
[6] = molecular target: Dual specificity mitogen-activated protein kinase kinase 2 (Homo sapiens) (UniProt P36507); assay: Inhibition of partial length human MEK2 expressed in mammalian system at 1 uM; method in brief: as §2
[7] = molecular target: Angiopoietin-1 receptor (Homo sapiens) (UniProt Q02763); assay: Inhibition of partial length human TIE2 expressed in bacterial system at 1 uM; method in brief: as §2
[8] = molecular target: Tyrosine-protein kinase ABL1 (Homo sapiens) (UniProt P00519); assay: Inhibition of partial length human ABL1 expressed in mammalian system at 1 uM; method in brief: as §1
[9] = molecular target: Serine/threonine-protein kinase DCLK1 (Homo sapiens) (UniProt O15075); assay: Inhibition of partial length human DCAMKL1 expressed in mammalian system at 1 uM; method in brief: as §1
[10] = molecular target: Ephrin type-A receptor 2 (Homo sapiens) (UniProt P29317); assay: Inhibition of partial length human EPHA2 expressed in bacterial system at 1 uM; method in brief: as §1
[11] = organism: Homo sapiens; assay: Inhibition of partial length human CDK11 expressed in bacterial system at 1 uM
Method in brief: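 Single-concentration screen within a 97-kinase profiling panel (KinomeEdge), with the compound tested at one fixed concentration across all panel kinases.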

[12] = molecular target: Phosphatidylinositol 4,5-bisphosphate 3-kinase catalytic subunit gamma isoform (Homo sapiens) (UniProt P48736); assay: Inhibition of partial length human PIK3Cgamma expressed in mammalian system at 1 uM; method in brief: as §2

Measured: inhibition

Sequence of Tyrosine-protein kinase ABL1 (Homo sapiens) (P00519 whole entry): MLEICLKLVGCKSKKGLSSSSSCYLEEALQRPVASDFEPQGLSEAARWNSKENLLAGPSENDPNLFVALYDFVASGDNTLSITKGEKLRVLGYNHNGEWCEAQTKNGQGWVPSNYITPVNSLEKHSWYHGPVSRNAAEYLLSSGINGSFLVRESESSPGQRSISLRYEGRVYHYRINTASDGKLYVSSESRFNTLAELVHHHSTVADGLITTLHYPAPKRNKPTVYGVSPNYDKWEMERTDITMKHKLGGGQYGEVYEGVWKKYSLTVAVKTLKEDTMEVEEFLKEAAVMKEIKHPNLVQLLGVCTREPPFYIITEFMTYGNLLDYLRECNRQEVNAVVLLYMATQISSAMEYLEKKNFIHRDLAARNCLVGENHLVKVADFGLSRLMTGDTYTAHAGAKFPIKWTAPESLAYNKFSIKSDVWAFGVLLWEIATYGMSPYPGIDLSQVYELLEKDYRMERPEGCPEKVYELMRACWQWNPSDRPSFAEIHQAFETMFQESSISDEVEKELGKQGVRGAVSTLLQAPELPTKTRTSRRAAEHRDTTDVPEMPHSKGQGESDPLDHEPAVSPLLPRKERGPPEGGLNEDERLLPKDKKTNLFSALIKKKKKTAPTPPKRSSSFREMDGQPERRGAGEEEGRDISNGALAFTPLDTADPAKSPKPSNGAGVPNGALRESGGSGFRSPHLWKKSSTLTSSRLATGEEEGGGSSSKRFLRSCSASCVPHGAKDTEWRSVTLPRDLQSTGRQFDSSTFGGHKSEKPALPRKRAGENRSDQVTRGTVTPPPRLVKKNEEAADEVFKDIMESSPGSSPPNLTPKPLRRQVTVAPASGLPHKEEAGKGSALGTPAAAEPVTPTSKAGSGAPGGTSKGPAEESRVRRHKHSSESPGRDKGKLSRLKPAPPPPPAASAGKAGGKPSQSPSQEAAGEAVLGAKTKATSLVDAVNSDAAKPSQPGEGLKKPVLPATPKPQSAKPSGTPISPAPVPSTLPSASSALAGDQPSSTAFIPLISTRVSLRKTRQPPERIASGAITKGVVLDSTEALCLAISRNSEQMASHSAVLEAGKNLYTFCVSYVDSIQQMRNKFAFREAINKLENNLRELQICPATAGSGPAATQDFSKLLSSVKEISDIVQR
Sequence of Mitogen-activated protein kinase kinase kinase 4 (Homo sapiens) (Q9Y6R4 whole entry): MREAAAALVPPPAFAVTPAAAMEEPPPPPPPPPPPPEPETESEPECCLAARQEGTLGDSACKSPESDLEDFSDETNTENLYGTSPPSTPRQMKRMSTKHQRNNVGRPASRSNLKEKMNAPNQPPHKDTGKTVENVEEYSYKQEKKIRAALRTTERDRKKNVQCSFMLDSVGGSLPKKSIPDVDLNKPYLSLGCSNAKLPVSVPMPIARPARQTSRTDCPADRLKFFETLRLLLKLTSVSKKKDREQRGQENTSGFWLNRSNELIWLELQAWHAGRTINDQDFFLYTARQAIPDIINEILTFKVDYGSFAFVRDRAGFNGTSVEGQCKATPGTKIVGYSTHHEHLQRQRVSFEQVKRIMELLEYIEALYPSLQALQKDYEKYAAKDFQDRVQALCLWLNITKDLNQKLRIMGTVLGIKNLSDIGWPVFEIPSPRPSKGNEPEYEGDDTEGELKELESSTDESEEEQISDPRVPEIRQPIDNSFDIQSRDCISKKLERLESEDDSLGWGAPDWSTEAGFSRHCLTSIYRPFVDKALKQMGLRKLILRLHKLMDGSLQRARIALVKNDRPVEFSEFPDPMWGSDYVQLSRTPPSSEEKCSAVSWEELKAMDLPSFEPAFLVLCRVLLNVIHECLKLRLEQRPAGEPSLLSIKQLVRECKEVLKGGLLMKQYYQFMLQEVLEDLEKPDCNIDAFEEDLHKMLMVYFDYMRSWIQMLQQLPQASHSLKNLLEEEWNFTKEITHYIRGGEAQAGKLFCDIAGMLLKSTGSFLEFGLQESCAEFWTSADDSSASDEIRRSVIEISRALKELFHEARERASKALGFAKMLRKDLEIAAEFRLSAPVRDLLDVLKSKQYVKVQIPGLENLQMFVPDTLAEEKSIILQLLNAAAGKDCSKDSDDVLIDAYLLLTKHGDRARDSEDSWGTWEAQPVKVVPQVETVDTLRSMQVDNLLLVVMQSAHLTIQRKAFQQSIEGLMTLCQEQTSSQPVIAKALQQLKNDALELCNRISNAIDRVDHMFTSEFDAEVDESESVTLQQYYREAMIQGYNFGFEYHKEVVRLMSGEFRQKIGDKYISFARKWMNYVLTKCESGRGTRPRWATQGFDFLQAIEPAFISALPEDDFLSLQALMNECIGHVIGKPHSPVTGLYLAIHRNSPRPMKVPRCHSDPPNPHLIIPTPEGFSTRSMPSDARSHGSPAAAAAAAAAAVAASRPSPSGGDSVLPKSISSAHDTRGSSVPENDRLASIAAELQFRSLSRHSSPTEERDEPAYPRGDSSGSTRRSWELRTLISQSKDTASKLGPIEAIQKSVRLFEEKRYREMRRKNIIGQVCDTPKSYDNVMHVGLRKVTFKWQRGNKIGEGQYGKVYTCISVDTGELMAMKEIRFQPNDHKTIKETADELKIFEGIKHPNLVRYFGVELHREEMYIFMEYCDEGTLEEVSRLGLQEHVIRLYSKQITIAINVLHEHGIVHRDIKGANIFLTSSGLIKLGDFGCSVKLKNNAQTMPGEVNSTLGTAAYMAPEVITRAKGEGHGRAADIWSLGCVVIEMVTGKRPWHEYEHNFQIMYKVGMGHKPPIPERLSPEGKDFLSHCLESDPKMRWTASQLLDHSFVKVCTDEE
Sequence of Ephrin type-A receptor 2 (Homo sapiens) (P29317 whole entry): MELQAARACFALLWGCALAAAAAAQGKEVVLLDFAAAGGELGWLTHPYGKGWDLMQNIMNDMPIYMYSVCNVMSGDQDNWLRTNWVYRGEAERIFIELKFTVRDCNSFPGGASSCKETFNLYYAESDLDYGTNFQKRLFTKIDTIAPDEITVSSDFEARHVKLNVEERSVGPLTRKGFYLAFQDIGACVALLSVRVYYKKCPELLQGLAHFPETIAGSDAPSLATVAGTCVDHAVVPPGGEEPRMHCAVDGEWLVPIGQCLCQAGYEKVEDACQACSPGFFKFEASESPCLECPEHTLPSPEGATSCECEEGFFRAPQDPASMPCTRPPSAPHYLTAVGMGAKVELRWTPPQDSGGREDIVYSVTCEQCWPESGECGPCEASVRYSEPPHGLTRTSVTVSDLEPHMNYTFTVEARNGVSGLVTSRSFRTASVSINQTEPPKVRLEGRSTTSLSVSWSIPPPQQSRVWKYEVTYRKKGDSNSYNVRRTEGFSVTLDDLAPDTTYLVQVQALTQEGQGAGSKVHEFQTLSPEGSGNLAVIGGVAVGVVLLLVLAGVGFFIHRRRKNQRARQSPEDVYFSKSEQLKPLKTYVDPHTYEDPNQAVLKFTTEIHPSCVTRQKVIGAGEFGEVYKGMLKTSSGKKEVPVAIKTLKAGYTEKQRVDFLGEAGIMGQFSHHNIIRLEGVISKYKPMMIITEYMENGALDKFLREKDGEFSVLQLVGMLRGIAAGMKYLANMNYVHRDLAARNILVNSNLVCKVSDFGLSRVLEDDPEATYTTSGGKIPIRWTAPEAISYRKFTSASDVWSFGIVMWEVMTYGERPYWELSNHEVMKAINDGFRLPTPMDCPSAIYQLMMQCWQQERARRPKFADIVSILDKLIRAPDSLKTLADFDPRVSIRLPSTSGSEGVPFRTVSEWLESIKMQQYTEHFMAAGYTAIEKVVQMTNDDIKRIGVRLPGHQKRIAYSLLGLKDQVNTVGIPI
Sequence of Serine/threonine-protein kinase pim-2 (Homo sapiens) (Q9P1W9 whole entry, looked up): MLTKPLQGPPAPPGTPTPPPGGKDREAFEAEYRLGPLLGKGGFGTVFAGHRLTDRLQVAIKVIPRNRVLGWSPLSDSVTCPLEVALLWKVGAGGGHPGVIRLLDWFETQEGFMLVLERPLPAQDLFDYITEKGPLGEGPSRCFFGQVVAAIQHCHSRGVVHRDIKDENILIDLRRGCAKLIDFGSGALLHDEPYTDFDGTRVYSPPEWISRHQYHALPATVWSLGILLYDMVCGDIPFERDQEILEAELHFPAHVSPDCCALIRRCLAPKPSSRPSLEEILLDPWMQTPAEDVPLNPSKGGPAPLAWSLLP
Sequence of Dual specificity mitogen-activated protein kinase kinase 2 (Homo sapiens) (P36507 whole entry): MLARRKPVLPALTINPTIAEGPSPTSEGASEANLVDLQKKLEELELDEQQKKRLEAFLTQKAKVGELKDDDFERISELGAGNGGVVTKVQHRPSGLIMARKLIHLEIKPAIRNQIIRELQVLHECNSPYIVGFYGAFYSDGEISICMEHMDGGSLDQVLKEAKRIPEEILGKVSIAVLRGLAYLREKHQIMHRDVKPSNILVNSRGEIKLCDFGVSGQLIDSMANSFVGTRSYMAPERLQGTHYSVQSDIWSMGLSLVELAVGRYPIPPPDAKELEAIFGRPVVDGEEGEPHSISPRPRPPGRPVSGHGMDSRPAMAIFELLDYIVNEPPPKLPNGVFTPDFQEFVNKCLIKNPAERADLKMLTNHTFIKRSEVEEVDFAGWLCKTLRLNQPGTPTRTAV
Sequence of Mitogen-activated protein kinase 9 (Homo sapiens) (P45984 whole entry, looked up, the tested form may be a part): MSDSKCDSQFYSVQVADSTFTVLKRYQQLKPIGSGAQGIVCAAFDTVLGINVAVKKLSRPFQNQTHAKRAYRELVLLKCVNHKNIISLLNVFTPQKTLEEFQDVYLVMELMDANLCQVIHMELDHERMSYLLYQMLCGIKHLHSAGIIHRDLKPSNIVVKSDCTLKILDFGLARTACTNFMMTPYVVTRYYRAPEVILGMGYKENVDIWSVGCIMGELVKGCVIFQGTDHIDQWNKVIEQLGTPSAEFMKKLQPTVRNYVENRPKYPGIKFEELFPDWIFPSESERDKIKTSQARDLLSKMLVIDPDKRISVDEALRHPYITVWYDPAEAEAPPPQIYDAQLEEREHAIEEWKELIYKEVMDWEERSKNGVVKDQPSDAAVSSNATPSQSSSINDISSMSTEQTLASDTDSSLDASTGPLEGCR

Cc1cnc(N)nc1OCC(C)(C)CO
inactive: all assays above
